{"source": "paper PMC4059610", "about": "(Cell, 2014)", "key": {"WRC": {"test_system": "WRC", "conditions": "ref Nakao et al., 2008, Tai et al., 2010 (PCDH10, PCDH19), Bernadskaya et al., 2012, Stavoe et al., 2012 (DCC), 2012 (ROBO1), Karpushev et al., 2011 (ENaC); cited from earlier work"}, "WRC (2MBP-ΔWRC)": {"test_system": "WRC (2MBP-ΔWRC)", "assay": "MBP pull-down by immobilized 2MBP-ΔWRC", "format": "binding, human", "conditions": "data not shown", "method_in_brief": "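Bait was immobilized 2MBP-ΔWRC, either wild type or the AW form (R106A/G110W in Abi2). It was mixed on affinity beads with a 5- to 10-fold excess of GST-tagged receptor cytoplasmic tails, purified by glutathione affinity chromatography with or without ion exchange and size exclusion. Beads were incubated and washed, then eluted with maltose. Retained proteins were seen on Coomassie-stained gels.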"}, "[1]": {"test_system": "2MBP-ΔWRC / GST-hPCDH10 CT interaction", "assay": "Competition of 2MBP-ΔWRC pull-down of PCDH10 CT", "format": "binding, human", "conditions": "Fig. 1D", "method_in_brief": "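Immobilized 2MBP-ΔWRC bait was mixed on affinity beads with a 5- to 10-fold excess of GST-tagged PCDH10 cytoplasmic tail prey, with wild-type WIRS peptide or T8A/F9A mutant peptide as competitor. After incubation and washing, bound proteins were eluted with maltose.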"}, "[2]": {"test_system": "endogenous PCDH10/WRC interaction", "assay": "Co-immunoprecipitation of WRC", "format": "binding", "conditions": "5 mM WIRS peptide, anti-WAVE1, mouse brain lysate, n = 7, p = 0.00003, Fig. 6B"}, "endogenous WRC": {"test_system": "endogenous WRC", "assay": "GST-PCDH10 CT pull-down of endogenous WRC from mouse brain lysate", "format": "binding", "conditions": "100 μM WIRS peptide, Fig. 6A", "method_in_brief": "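Immobilized GST-PCDH10 cytoplasmic tail was incubated with mouse brain lysate on glutathione affinity beads. Competitor was buffer or 100 μM WIRS peptide, either wild type or T8A/F9A mutant. Beads were washed and bound proteins eluted with reduced glutathione. Retained endogenous WRC was detected by Western blot.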"}, "WRC / Arp2/3 complex": {"test_system": "WRC / Arp2/3 complex", "assay": "Arp2/3-mediated pyrene-actin assembly assay", "format": "biochemical", "conditions": "minimal WIRS peptide; 100 nM WRC217, Fig. 5A"}}, "data": [{"substance": "DCC: netrin receptor", "values": [{"measurement": "Previously shown interaction with the WRC, biochemical or genetic", "setting": "WRC", "result": "previously shown to interact with the WRC biochemically or genetically"}]}, {"substance": "FAT2: protocadherin FAT2, WIRS motif only found in human, mouse and chicken", "values": [{"measurement": "Binding to WRC in vitro using its WIRS motif", "setting": "WRC (2MBP-ΔWRC)", "result": "binds the WRC in vitro using its WIRS motif"}]}, {"substance": "WIRS peptide: peptide containing the conserved sequence RSFSTFGKE of PCDH10 (WRC interacting receptor sequence)", "values": [{"measurement": "Blocking of PCDH10 CT binding to 2MBP-ΔWRC", "setting": "[1]", "result": "blocked this interaction"}, {"measurement": "Effect on co-immunoprecipitation of PCDH10 with WRC", "setting": "[2]", "result": "weakened"}, {"measurement": "Blocking of GST-PCDH10 CT pull-down of endogenous WRC", "setting": "endogenous WRC", "result": "completely blocked the interaction"}, {"measurement": "Effect on Rac1 stimulation of WRC activity", "setting": "WRC / Arp2/3 complex", "result": "had no effect on Rac1 stimulation"}]}]}
